The source made the active and inactive calls. The rule behind the calls is not given here.
Tests used:
HEK293 [1] = assay: Growth inhibition of HEK293 cells at 100 uM after 72 hrs by MTT assay; assay type: functional; details: Homo sapiens, HEK293, 72 h; read-out: GI
Jurkat [2] = assay: Induction of apoptosis in human Jurkat cells at 200 nM after 72 hrs by propidium iodide staining based flow cytometry (reference value: 0.9 +/ 0.2%); assay type: functional
[3] = Induction of apoptosis in mouse W1308 cells assessed as apoptotic cells level at 200 nM after 48 hrs by 3,3'-dihexyloxacarbocyanine iodide and propidium iodide staining based flow cytometry (reference value: 11%); assay type: functional
Jurkat [4] = assay: Cytotoxicity against human Jurkat cells after 72 hrs by MTT assay; assay type: functional, cell-based
In short: (§1)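 Cells seeded at 3x10^5 cells/mL 24 h before assay (HEK293, AsPC-1 in DMEM; Jurkat, W1308 in RPMI-1640; 10% FCS, 2-ME). Tenfold dilutions from […] to 1 nM added; untreated cells as controls. 72 h incubation, MTT 250 µg/ml added for last 6 h, formazan dissolved in DMSO, OD read. IC50 from titration curves; inhibition index = 1 − OD(treated)/OD(control).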

ASPC1 [5] = assay: Induction of apoptosis in human AsPC1 cells assessed as double nucleated cells level at 200 nM after 72 hrs by Hoechst 33342 and mitotracker red staining based confocal microscopy; assay type: functional, cell-based
In short: (§2)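 AsPC-1 cells grown overnight on coverslips, then cultured 72 h with compound at various concentrations in complete medium. Hoechst 33342 and MitoTracker Red added for 1 h; cells fixed in 1% paraformaldehyde, mounted in Mowiol, and examined by confocal microscopy for nuclear and mitochondrial morphology.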

ASPC1 [6] = assay: Growth inhibition of human AsPC1 cells at 100 uM after 72 hrs by MTT assay; assay type: functional; details: ASPC1, 72 h, read-out: GI
ASPC1 [7] = assay: Induction of apoptosis in human AsPC1 cells assessed as cell fractionation level at 200 nM after 72 hrs by Hoechst 33342 and mitotracker red staining based confocal microscopy; assay type: functional; in short: as §2
[8] = Reduction in blood-brain barrier permeability in […]; assay type: ADME, tissue-based, C57BL/6, Endothelial cell; set-up: scale not given: the % may be the effect or the level left; details: mouse
In short: (§3)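 Intact mice, 6–8 wk, 3 per group; compound dissolved in DMSO at 20 mM, 4 µl diluted into 200 µl saline (1 mg/kg), mixed with 50 µl rhodamine B, single i.v. injection; controls DMSO plus rhodamine B. Killed 4 h later; organs cut, extracted in 0.3N acid in ethanol 2 h at 37 °C, centrifuged, supernatant fluorescence read with 540 nm filter.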

Jurkat [9] = assay: Induction of cell cycle arrest in human Jurkat cells assessed as G1/G2 phas e-ratio at 200 nM after 72 hrs by propidium iodide staining based flow cytometry (reference value: 2.7); assay type: functional
HEK293 [10] = assay: Cytotoxicity against HEK293 cells after 72 hrs by MTT assay; assay type: functional, cell-based; details: Homo sapiens, HEK293, 72 h; in short: as §1
[11] = Inhibition of lamb brain tubulin polymerization assessed as reduction in microtubule assembly by spectrophotometry; set-up: species or system Ovis aries
In short: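 Tubulin purified from lamb brain by ammonium sulfate fractionation and ion-exchange chromatography. Assembly in 20 mM sodium phosphate, 1 mM EGTA, 10 mM MgCl2, 3.4 M glycerol, 1 mM GTP, pH 6.5, started by warming to 37 °C; turbidity followed at 350 nm over time. Inhibition plotted against ligand:tubulin molar ratio.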

[12] = Induction of cell cycle arrest in mouse W1308 cells assessed as accumulation at G2/M phase at 200 nM after 72 hrs by propidium iodide staining based flow cytometry (reference value: 56 +/ 1%); assay type: functional
ASPC1 [13] = assay: Induction of apoptosis in human AsPC1 cells assessed as mitochondria enlargement at 200 nM after 72 hrs by Hoechst 33342 and mitotracker red staining based confocal microscopy; assay type: functional, cell-based; in short: as §2
HEK293 [14] = assay: Induction of cell cycle arrest in HEK293 cells assessed as G1/G2 phase ratio at 200 nM after 72 hrs by propidium iodide staining based flow cytometry (reference value: 3.6); assay type: functional, Homo sapiens
ASPC1 [15] = assay: Cytotoxicity against human AsPC1 cells after 72 hrs by MTT assay; assay type: functional, cell-based; details: ASPC1, 72 h; in short: as §1
[16] = Induction of cell cycle arrest in mouse W1308 cells assessed as accumulation at G1 phase at 200 nM after 72 hrs by propidium iodide staining based flow cytometry (reference value: 43 +/ 2%); assay type: functional
Mus musculus [17] = assay: Toxicity in mouse MMTV-Wnt-1 cells implanted C57BL/6 mouse assessed as induction of neurological symptoms at 0.4 mg/kg, iv once weekly for four weeks; assay type: organism-based; set-up: dose 0.4 mg/kg, route intravenous; details: in vivo
In short: (§4)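 C57BL/6 mice, 6–8 wk, inoculated subcutaneously with Wnt-1 tumor cells in 50 µl PBS into left inguinal fat pad under anesthesia. Treatment started at day 27 in mice with palpable tumors (n=7 per group). Compound in 200 µl saline given i.v. into orbital sinus at days 27, 34, 41, 48; controls received saline. Tumors measured by caliper twice weekly, volume (W²×L)/2. Study ended day 51.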

[18] = (§5) Toxicity in iv dosed C57BL/6 mouse measured after 24 to 48 hrs; assay type: organism-based; details: C57BL/6, mouse, in vivo
In short: (§6)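 Acute toxicity: single doses given i.p. or i.v. to 6–8 wk C57BL/6 mice to determine LD100 and LD50; lethality observed 24–48 h after injection.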

Mus musculus [19] = assay: as §5; assay type: organism-based; details: mouse, in vivo; in short: as §6
Jurkat [20] = assay: Growth inhibition of human Jurkat cells at 100 uM after 72 hrs by MTT assay; assay type: functional; details: read-out: GI
ASPC1 [21] = assay: Induction of apoptosis in human AsPC1 cells assessed as apoptotic body formation at 200 nM after 72 hrs by Hoechst 33342 and mitotracker red staining based confocal microscopy; assay type: functional, cell-based; in short: as §2
Jurkat [22] = assay: Induction of cell cycle arrest in human Jurkat cells assessed as accumulation at G2/M phase at 200 nM after 72 hrs by propidium iodide staining based flow cytometry (reference value: 27 +/ 2%); assay type: functional
HEK293 [23] = assay: Induction of apoptosis in HEK293 cells at 200 nM after 72 hrs by propidium iodide staining based flow cytometry (reference value: 3 +/- 1%); assay type: functional, Homo sapiens
Mus musculus [24] = assay: Toxicity in C57BL/6 mouse assessed as interphase microtubule de-stabilizing activity by measuring influx of rhodamine in to spleen at 1 mg/kg, iv co-administered with rhodamine B by fluorimetry; assay type: organism-based; set-up: dose 1 mg/kg, route intravenous; details: in vivo; in short: as §3
HEK293 [25] = assay: Induction of cell cycle arrest in HEK293 cells assessed as accumulation at G2/M phase at 200 nM after 72 hrs by propidium iodide staining based flow cytometry (reference value: 21 +/- 2%); assay type: functional, Homo sapiens
[26] = Cytotoxicity against mouse W1308 cells after 72 hrs by MTT assay; assay type: functional, cell-based; details: W1308, 72 h; in short: as §1
Mus musculus [27] = assay: Toxicity in C57BL/6 mouse assessed as interphase microtubule de-stabilizing activity by measuring influx of rhodamine in to heart at 1 mg/kg, iv co-administered with rhodamine B by fluorimetry; assay type: organism-based; set-up: dose 1 mg/kg, route intravenous; details: in vivo; in short: as §3
[28] = Induction of apoptosis in mouse W1308 cells 200 nM after 72 hrs by propidium iodide staining based flow cytometry (reference value: 0.3 +/ 0.1); assay type: functional
Mus musculus [29] = assay: Antitumor activity against mouse MMTV-Wnt-1 cells implanted in C57BL/6 mouse assessed as reduction in tumor volume at 0.4 mg/kg, iv once weekly for four weeks; assay type: functional, organism-based; set-up: dose 0.4 mg/kg; in short: as §4
[30] = Induction of cell cycle arrest in mouse W1308 cells assessed as G1/G2 phase ratio at 200 nM after 72 hrs by propidium iodide staining based flow cytometry (reference value: 0.8); assay type: functional

Compound `COc1cc2c(c(OC)c1OC)-c1cc3cc(CO)oc3cc1[C@@H](NC(C)=O)CC2` has an inhibition of growth at 100 µM (HEK293 [1]) of 60%, an Activity (Jurkat [2]) of 2.2% and an Activity [3] of 11%. The IC50 (Jurkat [4]) was under 0.02 µM, the Activity (ASPC1 [5]) was “Active” and the inhibition of growth at 100 µM (ASPC1 [6]) was 60%. The Activity (ASPC1 [7]) was “Active”, the Activity [8] was 40% and the Ratio (Jurkat [9]) was 0.6. The IC50 (HEK293 [10]) was under 0.02 µM, the IC50 [11] was 0.08 molar ratio and the Activity [12] was 80%. For the same compound, the Activity (ASPC1 [13]) was “Active”, the Ratio (HEK293 [14]) was 0.3 and the IC50 (ASPC1 [15]) was under 0.05 µM. For the same compound, the Activity [16] was 18%, the Activity (Mus musculus [17]) was “Non-toxic” and the LD50 [18] was 0.8 mg/kg. For the same compound, the LD100 (Mus musculus [19]) was 2 mg/kg, the inhibition of growth at 100 µM (Jurkat [20]) was 60% and the Activity (ASPC1 [21]) was “Active”. For the same compound, the Activity (Jurkat [22]) was 62%, the Activity (HEK293 [23]) was 6% and the Activity (Mus musculus [24]) was “Toxic”. For the same compound, the Activity (HEK293 [25]) was 72%, the IC50 [26] was under 0.02 µM and the Activity (Mus musculus [27]) was “Toxic”. For the same compound, the Activity [28] was 2.3%, the “growth inhibition (GI)” value (Mus musculus [29]) was “Active” and the Ratio [30] was 0.2.

From ChEMBL document CHEMBL3392953, “Synthesis and biological evaluation of furanoallocolchicinoids” (J Med Chem, 2015)
